Data on 19 compounds can be found in ChEMBL document CHEMBL3396953, “Design, synthesis and biological evaluation of a class of bioisosteric oximes of the novel dual peroxisome proliferator-activated receptor α/γ ligand LT175” (Eur J Med Chem, 2015).

SMILES strings stand for the structures. The source made the active and inactive calls. The rule behind the calls is not given here.

Holding throughout (assay type): cell-based
In assay [1] the target is T1, Peroxisome proliferator-activated receptor alpha (Homo sapiens, UniProt Q07869).
T1 sequence (Q07869 whole entry): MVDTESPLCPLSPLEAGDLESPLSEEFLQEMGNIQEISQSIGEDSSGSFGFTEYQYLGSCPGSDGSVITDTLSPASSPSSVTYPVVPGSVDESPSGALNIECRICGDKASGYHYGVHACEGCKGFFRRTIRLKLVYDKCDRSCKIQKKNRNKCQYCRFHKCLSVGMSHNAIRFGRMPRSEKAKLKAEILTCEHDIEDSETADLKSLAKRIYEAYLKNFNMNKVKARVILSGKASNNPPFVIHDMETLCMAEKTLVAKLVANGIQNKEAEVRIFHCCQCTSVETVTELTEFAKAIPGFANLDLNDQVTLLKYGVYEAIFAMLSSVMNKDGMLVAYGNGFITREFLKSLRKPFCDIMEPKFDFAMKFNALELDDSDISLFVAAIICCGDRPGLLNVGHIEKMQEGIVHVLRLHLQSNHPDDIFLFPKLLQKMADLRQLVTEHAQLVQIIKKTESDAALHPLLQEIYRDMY
Kind of assay: Agonist activity at GAL4-DNA binding domain fused human PPARalpha ligand binding domain expressed in human HepG2 cells assessed as receptor transactivation incubated for 20 hrs by luciferase reporter gene assay. The essentials:
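GAL4-PPARα-LBD chimera transiently expressed in HepG2 cells; 10⁵ cells/well seeded in triplicate, calcium-phosphate transfection after 24 h with GAL4-PPARα-LBD plasmid (30 ng), pGAL5TKpGL3 reporter (100 ng) and pCMVβgal (250 ng). Transfections repeated at least twice.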
(In general: A reporter such as luciferase makes a cellular process visible.)

Assay [2] addresses T2, Peroxisome proliferator-activated receptor gamma (Homo sapiens, UniProt P37231).
T2 sequence (P37231 whole entry): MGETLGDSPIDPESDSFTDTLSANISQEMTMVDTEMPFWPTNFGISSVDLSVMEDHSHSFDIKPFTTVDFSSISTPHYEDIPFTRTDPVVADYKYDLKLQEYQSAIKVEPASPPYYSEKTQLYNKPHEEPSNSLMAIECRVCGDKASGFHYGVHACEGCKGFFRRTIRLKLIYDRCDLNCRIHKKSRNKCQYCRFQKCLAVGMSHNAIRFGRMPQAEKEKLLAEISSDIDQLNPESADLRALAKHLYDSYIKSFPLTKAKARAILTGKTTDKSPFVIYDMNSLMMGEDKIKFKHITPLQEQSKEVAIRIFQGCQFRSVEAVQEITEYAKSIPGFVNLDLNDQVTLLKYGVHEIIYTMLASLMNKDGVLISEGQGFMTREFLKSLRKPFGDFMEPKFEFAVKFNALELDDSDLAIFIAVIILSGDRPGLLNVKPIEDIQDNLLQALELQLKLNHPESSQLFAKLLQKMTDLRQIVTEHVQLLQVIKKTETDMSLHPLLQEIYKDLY
Kind of assay: Agonist activity at GAL4-DNA binding domain fused human PPARgamma ligand binding domain expressed in human HepG2 cells assessed as receptor transactivation incubated for 20 hrs by luciferase reporter gene assay.

Assay [3] has as its target T3, Peroxisome proliferator-activated receptor alpha (Homo sapiens) (UniProt Q07869).
T3 sequence (whole entry): T1 sequence (Q07869 whole entry)
Kind of assay: Agonist activity at GAL4-DNA binding domain fused human PPARalpha ligand binding domain expressed in human HepG2 cells assessed as receptor transactivation incubated for 20 hrs by luciferase reporter gene assay relative to Wy-14,643. The procedure, abridged:
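GAL4-PPARα-LBD chimera transiently expressed in HepG2 cells; 10⁵ cells/well seeded in triplicate, calcium-phosphate transfection after 24 h with GAL4-PPARα-LBD plasmid (30 ng), pGAL5TKpGL3 reporter (100 ng) and pCMVβgal (250 ng). Efficacy expressed as percentage of maximum fold induction obtained with reference agonist Wy-14,643. Transfections repeated at least twice.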

The target of assay [4] is T4, PPAR alpha/gamma (Homo sapiens) (UniProt P37231+Q07869). Briefly: Agonist activity at PPARalpha/PPARgamma in human […] cells assessed as increase in ANGPTL4 gene expression at 25 uM incubated for 1 day by quantitative PCR method relative to untreated control. The essentials:
(§1)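 HepaRG cells grown two weeks in William's E medium with 10% FCS, insulin, glutamine and hydrocortisone, then two weeks more with 2% DMSO. Hepatocyte-like cells detached by mild trypsinization and seeded at 2.6 × 10⁴ cells/cm². After 24 h they were starved 16 h without DMSO/FCS, then exposed 24 h to ligand. Total RNA assayed by real-time qPCR; vehicle-treated control set to 1; duplicate samples; two-way ANOVA with Bonferroni.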

In assay [5] the target is T4, PPAR alpha/gamma (Homo sapiens). Briefly: Agonist activity at PPARalpha/PPARgamma in human […] cells assessed as increase in FABP4 gene expression at 25 uM incubated for 1 day by quantitative PCR method relative to untreated control. The procedure, abridged: as §1
For assay [6] the target is unchanged. Briefly: Agonist activity at PPARalpha/PPARgamma in human […] cells assessed as increase in CPT1A gene expression at 25 uM incubated for 1 day by quantitative PCR method relative to untreated control. The essentials:
as §1

For assay [7] the target is unchanged. Kind of assay: Agonist activity at PPARalpha/PPARgamma in human […] cells assessed as increase in CD36 gene expression at 25 uM incubated for 1 day by quantitative PCR method relative to untreated control. The procedure, abridged:
as §1

The target is the same in assay [8]. Kind of assay: Agonist activity at PPARalpha/PPARgamma in human […] cells assessed as increase in HMGCS2 gene expression at 25 uM incubated for 1 day by quantitative PCR method relative to untreated control. The essentials: as §1
Assay [9] has the same target. Briefly: Agonist activity at PPARalpha/PPARgamma in human […] cells assessed as increase in FABP1 gene expression at 25 uM incubated for 1 day by quantitative PCR method relative to untreated control. The procedure, abridged: as §1

The EC50 is the concentration needed to bring the measured effect to its halfway point. As to `O=C(O)[C@H](Cc1ccccc1)Oc1ccc(/C=N/O)cc1`, the half-maximal effective concentration (EC50) worked out at 5.5 µM in [1] (read-out: EC50) and 28 µM in assay [2] (read-out: EC50). Further, the Emax in assay [3] was found to be 98%.
`CCCO/N=C/c1ccc(O[C@@H](Cc2ccccc2)C(=O)O)cc1`: the 50% effective concentration (EC50) in assay [1] (read-out: EC50) and in assay [2] (read-out: EC50) was 3.8 µM in each case. In addition, the result in [4], in assay [7], in assay [8] and in assay [9] was Active. The fold change (FC) was 50 in assay [5] and 2 in assay [6]. For the same compound, the Emax in assay [3] was 91%.
For the compound `O=C(O)[C@H](Cc1ccccc1)Oc1ccc(-c2ccccc2)cc1`, the Emax in assay [3] stood at 100%.
With `O=C(O)C(Cc1ccccc1)Oc1ccc(/C=N/O)cc1` (racemic), the half-maximal effective concentration (EC50) in assay [1] (read-out: EC50) was 7.75 µM; in assay [2] (read-out: EC50) it was 43 µM. In addition, the Emax in assay [3] came to 91%.
In the same order, the values of `CO/N=C/c1ccc(OC(Cc2ccccc2)C(=O)O)cc1` (racemic) are 7.8 µM, 12.8 µM and 101%.
The like results for `CCCO/N=C/c1ccc(OC(Cc2ccccc2)C(=O)O)cc1` (racemic) were, in that order, 7.3 µM, 7.9 µM and 96%.
For the compound `CCCCO/N=C/c1ccc(OC(Cc2ccccc2)C(=O)O)cc1` (racemic), the 50% effective concentration (EC50) in [1] (read-out: EC50) was 3.9 µM; in assay [2] (read-out: EC50), 3.65 µM. Besides, in [3], the Emax turned out to be 68%.
For `CCCCCCCO/N=C/c1ccc(OC(Cc2ccccc2)C(=O)O)cc1` (racemic), the EC50 result in assay [1] (hepg2) is reported as “Not Active”.
Turning to `CC(C)O/N=C/c1ccc(OC(Cc2ccccc2)C(=O)O)cc1` (racemic), the figures for the EC50 in assay [1] (read-out: EC50) and in assay [2] (read-out: EC50) were 4.2 µM and 5.6 µM, respectively. Also, the Emax in assay [3] is 63%.
In the same order, the values of `CC(C)CO/N=C/c1ccc(OC(Cc2ccccc2)C(=O)O)cc1` (racemic) are 3.8 µM, 4.5 µM and 52%.
With `O=C(O)C(Cc1ccccc1)Oc1ccc(/C=N/OCc2ccccc2)cc1` (racemic), the figures for the EC50 in assay [1] (read-out: EC50) and in [2] (read-out: EC50) were 6.8 µM and 2.1 µM, respectively. The Emax in [3] is 58%.
The like results for `O=C(O)C(Cc1ccccc1)Oc1ccc(/C=N/OCCc2ccccc2)cc1` (racemic) were, in that order, 2.2 µM, 1.8 µM and 48%.
For `O=C(O)C(Cc1ccccc1)Oc1ccc(/C=N/OCCCc2ccccc2)cc1` (racemic), the EC50 was determined as 1.4 µM in [1] (read-out: EC50) and 1.25 µM in assay [2] (read-out: EC50). Also, the Emax in assay [3] was 24%.
The like results for `C/C(=N\O)c1ccc(OC(Cc2ccccc2)C(=O)O)cc1` (racemic) were, in that order, 5.2 µM, 9.4 µM and 68%.
On to `O=C(O)C(Cc1ccccc1)Oc1ccc(/C(=N/O)c2ccccc2)cc1` (racemic), for which the concentration giving a half-maximal response (EC50) in assay [1] (read-out: EC50) came out at 1.2 µM; in [2] (read-out: EC50), 12.4 µM. In assay [3], the Emax amounted to 78%.
The like results for `CCCO/N=C(\c1ccccc1)c1ccc(OC(Cc2ccccc2)C(=O)O)cc1` (racemic) were, in that order, 2.1 µM, 1 µM and 24%.
For the compound `CCCO/N=C(/c1ccccc1)c1ccc(OC(Cc2ccccc2)C(=O)O)cc1` (racemic), the figures for the EC50 in assay [1] (read-out: EC50) and in assay [2] (read-out: EC50) were 0.22 µM and 0.68 µM, respectively. For the same compound, the Emax in assay [3] was 59%.
For the compound `Cc1cccc(Nc2cc(Cl)nc(SCC(=O)O)n2)c1C` [PIRINIXIC ACID], the EC50 entry in assay [2] (hepg2) is recorded as “Not Active”.
As to `CN(CCOc1ccc(CC2SC(=O)NC2=O)cc1)c1ccccn1` (stereo unspecified) [ROSIGLITAZONE], in assay [1] (hepg2), the EC50 result was “Not Active”. Further, in [3], the Emax result is “inactive”.
